Measured values reported in ChEMBL document CHEMBL5724801, “EUbOPEN Chemogenomics Library - Multiplex” (2024).
Several values for one entry are separate records, joined by “and”; a condition that tells them apart may be missing. Identical values can stand only once.

System: HEK-293T
Assay: Multiplex assay against HEK293T
Type: toxicity, cell-based
Details: human
Summary of the method: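 Live cells were stained at seeding with Hoechst33342, BioTracker Green Microtubule Cytoskeleton Dye, MitoTracker Red and Annexin V Alexa Fluor 680, then imaged on a CQ1 microscope at 37°C and 5% CO2 after compound addition. CellPathfinder machine-learning gating split cells into Hoechst high-intensity objects or normal cells. Normal cells were split into healthy, pyknosed or fragmented nuclei, and pyknosed cells into mitotic or apoptotic. Tubulin, mitochondrial-mass and membrane-permeability phenotypes are per cents of healthy-nucleus cells.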

[1] = 12 h, 1 µM, compound concentration 1 uM
[2] = 12 h, 10 µM, compound concentration 10 uM
[3] = 24 h, 1 µM, compound concentration 1 uM
[4] = 24 h, 10 µM, compound concentration 10 uM
[5] = 48 h, 1 µM, compound concentration 1 uM
[6] = 48 h, 10 µM, compound concentration 10 uM

COCCNc1cc(NC(=O)N2CCCc3cc(CN4CCOCC4=O)c(C=O)nc32)ncc1C#N
Population Apoptotic (%) [1]: 8.39% and 10.83%
Population Fragmented Nuclei (%) [1]: 1.89% and 2%
Population Hoechst High Intensity Objects (%) [1]: 0% and 0.66%
Population Membrane Permeable-Phenotype (%) [1]: 0.45% and 0%
Population Mitochondria Different-Phenotype (%) [1]: 40% and 29.63%
Population Mitotic Cells (%) [1]: 91.61% and 89.17%
Population Normal (%) [1]: 100% and 99.34%
Population Pyknosed Nuclei (%) [1]: 38.65% and 80%
Total Cell Count [1]: 370 and 151
Population Apoptotic (%) [2]: 13.28% and 9.24%
Population Fragmented Nuclei (%) [2]: 3.21% and 5.33%
Population Hoechst High Intensity Objects (%) [2]: 0.71% and 0%
Population Membrane Permeable-Phenotype (%) [2]: 0.7% and 4.35%
Population Mitochondria Different-Phenotype (%) [2]: 34.27% and 17.39%
Population Mitotic Cells (%) [2]: 86.72% and 90.76%
Population Normal (%) [2]: 99.29% and 100%
Population Pyknosed Nuclei (%) [2]: 45.71% and 79.33%
Population Tubulin-Different-Phenotype (%) [2]: 22.38% and 30.43%
Total Cell Count [2]: 282 and 150
Population Apoptotic (%) [3]: 12.59% and 11.28%
Population Fragmented Nuclei (%) [3]: 1.33% and 4.05%
Population Hoechst High Intensity Objects (%) [3]: 0%
Population Membrane Permeable-Phenotype (%) [3]: 1.6% and 0%
Population Mitochondria Different-Phenotype (%) [3]: 19.15% and 9.09%
Population Mitotic Cells (%) [3]: 87.41% and 88.72%
Population Normal (%) [3]: 100%
Population Pyknosed Nuclei (%) [3]: 27.19% and 76.88%
Population Apoptotic (%) [4]: 27.05% and 20.97%
Population Fragmented Nuclei (%) [4]: 2.91% and 3.95%
Population Healthy Nuclei (%) [4]: 67.48% and 25.99%
Population Hoechst High Intensity Objects (%) [4]: 0.24% and 0%
Population Membrane Permeable-Phenotype (%) [4]: 1.44% and 0%
Population Mitochondria Different-Phenotype (%) [4]: 24.82% and 19.57%
Population Mitotic Cells (%) [4]: 72.95% and 79.03%
Population Normal (%) [4]: 99.76% and 100%
Population Pyknosed Nuclei (%) [4]: 29.61% and 70.06%
Population Tubulin-Different-Phenotype (%) [4]: 39.21% and 21.74%
Total Cell Count [4]: 413 and 177
Population Apoptotic (%) [5]: 7.19% and 11.39%
Population Fragmented Nuclei (%) [5]: 2.68% and 2.4%
Population Healthy Nuclei (%) [5]: 85.58% and 59.62%
Population Hoechst High Intensity Objects (%) [5]: 0%
Population Membrane Permeable-Phenotype (%) [5]: 6% and 3.23%
Population Mitochondria Different-Phenotype (%) [5]: 14.96% and 30.65%
Population Mitotic Cells (%) [5]: 92.81% and 88.61%
Population Normal (%) [5]: 100%
Population Apoptotic (%) [6]: 11.67% and 18.75%
Population Fragmented Nuclei (%) [6]: 2.84% and 5.15%
Population Healthy Nuclei (%) [6]: 81.65% and 53.65%
Population Hoechst High Intensity Objects (%) [6]: 0%
Population Membrane Permeable-Phenotype (%) [6]: 4.91% and 4%
Population Mitochondria Different-Phenotype (%) [6]: 35.13% and 34.4%
Population Mitotic Cells (%) [6]: 88.33% and 81.25%
Population Normal (%) [6]: 100%
Population Pyknosed Nuclei (%) [6]: 15.5% and 41.2%
